Active and inactive are the calls of the source. No cut-off for these calls is given here.
Columns and labels:
MCF7 = experiment: Antiproliferative activity against human MCF7 cells after 48 hrs by sulforhodamine B assay; format: functional, cell-based; settings: MCF7, 48 h
HT-29 = experiment: Antiproliferative activity against human HT-29 cells after 48 hrs by sulforhodamine B assay; format: functional, cell-based; settings: HT-29, 48 h
M21 [1] = experiment: Antiproliferative activity against human M21 cells after 48 hrs by sulforhodamine B assay; format: functional, cell-based; settings: M21, 48 h
M21 [2] = experiment: Cell cycle arrest in human M21 cells assessed as accumulation at S phase at 5 times IC50 after 24 hrs using propidium iodide staining by flow cytometric analysis (reference value: 30%); format: functional
M21 [3] = experiment: Cell cycle arrest in human M21 cells assessed as accumulation at G2/M phase at 5 times IC50 after 24 hrs using propidium iodide staining by flow cytometric analysis (reference value: 9%); format: functional
M21 [4] = experiment: Cell cycle arrest in human M21 cells assessed as accumulation at G0/G1 phase at 5 times IC50 after 24 hrs using propidium iodide staining by flow cytometric analysis (reference value: 61%); format: functional
M21 [5] = experiment: Disruption of cytoskeleton microtubule structure of human M21 cells at 5 times IC50 after 16 hrs by indirect immunofluorescence assay; format: functional, cell-based
Summary of the method: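 Fixed in 3.7% formaldehyde, permeabilized with saponin, and stained with anti-β-tubulin (TUB 2.1), Alexa-488 secondary and DAPI. Microtubule structure scored by fluorescence microscopy.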

MDA-MB-231 = experiment: Displacement of N,N'-ethylenebis(iodoacetamide) from colchicine-binding site of beta-tubulin in human MDA-MB-231 cells at 1000 times IC50 preincubated for after 2 hrs before N,N'-ethylenebis(iodoacetamide) addition measured after 1.5 hrs by chemiluminescence assay; format: cell-based
Summary of the method: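 EBI (100 μM final) added for 1.5 h at 37 °C; controls received 0.5% DMSO. Lysates (20 μg protein) run on 10% SDS-PAGE and blotted with anti-β-tubulin (TUB 2.1). β-tubulin–EBI adduct band detected by ECL.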

Row | SMILES | IC50 (MCF7) [nM] | IC50 (HT-29) [nM] | IC50 (M21 [1]) [nM] | Activity (M21 [2]) [%] | Activity (M21 [3]) [%] | Activity (M21 [4]) [%] | Activity (M21 [5]) | inhibition (MDA-MB-231)
1 | O=C1NCCN1c1ccc(S(=O)(=O)Oc2c(F)c(F)c(F)c(F)c2F)cc1 | 320 | 340 | 220 |  |  |  |  | 
2 | CC(C)(C)[Si](C)(C)Oc1ccc(OS(=O)(=O)c2ccc(N3CCNC3=O)cc2)cc1 | > 1000 | > 1000 | > 1000 |  |  |  |  | 
3 | Cc1ccc(OS(=O)(=O)c2ccc(N3CCNC3=O)cc2)c(C)c1 | 50 | 51 | 39 | 0 | 100 | 0 | Active | Active
4 | O=C(NCCCl)Nc1cccc(CCCCCO)c1 | 420 | 150 | 230 | 11 | 88 | 1 | Active | 
5 | O=C1NCCN1c1ccc(S(=O)(=O)Oc2ccc(Cl)cc2)cc1 | 88 | 87 | 58 | 0 | 100 | 0 | Active | Active
6 | O=C1NCCN1c1ccc(S(=O)(=O)Oc2ccc(-n3ccnc3)cc2)cc1 | > 1000 | > 1000 | > 1000 |  |  |  |  | 
7 | O=C1NCCCN1c1ccc(S(=O)(=O)Oc2cc(Cl)c(Cl)cc2Cl)cc1 | > 1000 | > 1000 | > 1000 |  |  |  |  | 
8 | CCC(C)c1ccc(OS(=O)(=O)c2ccc(N3CCNC3=O)cc2)cc1 (stereo not drawn) | 920 | 780 | 830 |  |  |  |  | 
9 | O=C1NCCN1c1ccc(S(=O)(=O)Oc2cc(F)c(F)c(F)c2)cc1 | 91 | 73 | 43 | 31 | 65 | 4 | Active | Active
10 | O=C1NCCN1c1ccc(S(=O)(=O)Oc2ccc(I)cc2)cc1 | 210 | 150 | 110 |  |  |  |  | 
11 | O=C1NCCN1c1ccc(S(=O)(=O)Oc2cccc(F)c2)cc1 | 54 | 42 | 31 | 9 | 84 | 7 | Active | Active
12 | CN(C)c1ccc(OS(=O)(=O)c2ccc(N3CCNC3=O)cc2)cc1 | 500 | 430 | 350 |  |  |  |  | 
13 | Nc1cccc(OS(=O)(=O)c2ccc(N3CCNC3=O)cc2)c1 | 270 | 1000 | 170 |  |  |  |  | 
14 | CCCCOc1ccc(OS(=O)(=O)c2ccc(N3CCNC3=O)cc2)cc1 | 890 | 540 | 530 |  |  |  |  | 
15 | Cc1cc(C)cc(OS(=O)(=O)c2ccc(N3CCNC3=O)cc2)c1 | 47 | 32 | 16 | 26 | 67 | 7 | Active | Active
16 | O=C1NCCN1c1ccc(S(=O)(=O)Oc2ccccn2)cc1 | 770 | 480 | 290 |  |  |  |  | 
17 | Cc1cc(OS(=O)(=O)c2ccc(N3CCNC3=O)cc2)ccc1N | 600 | 670 | 360 |  |  |  |  | 
18 | Cc1ccc2cccc(OS(=O)(=O)c3ccc(N4CCNC4=O)cc3)c2n1 | 330 | 180 | 130 |  |  |  |  | 
19 | Cc1cc(OS(=O)(=O)c2ccc(N3CCNC3=O)cc2)cc(C)c1C | 49 | 34 | 15 | 0 | 99 | 0 | Active | Active
20 | O=C1NCCN1c1ccc(S(=O)(=O)Oc2ccncc2)cc1 | > 1000 | > 1000 | > 1000 |  |  |  |  | 
21 | Nc1ccc(OS(=O)(=O)c2ccc(N3CCNC3=O)cc2)cc1 | > 1000 | > 1000 | 920 |  |  |  |  | 
22 | O=C1NCCCN1c1ccc(S(=O)(=O)Oc2c(Cl)cc(Cl)cc2Cl)cc1 | > 1000 | > 1000 | > 1000 |  |  |  |  | 
23 | Cc1cc(OS(=O)(=O)c2ccc(N3CCNC3=O)cc2)ccc1[N+](=O)[O-] | 180 | 140 | 100 |  |  |  |  | 
24 | O=C1NCCN1c1ccc(S(=O)(=O)Oc2ccc([N+](=O)[O-])cc2)cc1 | > 1000 | > 1000 | 570 |  |  |  |  | 
25 | O=C1NCCN1c1ccc(S(=O)(=O)Oc2ccc(O)cc2)cc1 | > 1000 | > 1000 | > 1000 |  |  |  |  | 
26 | O=C1NCCN1c1ccc(S(=O)(=O)Oc2c(Cl)cc(Cl)cc2Cl)cc1 | 170 | 110 | 120 |  |  |  |  | 
27 | CCOc1ccc(OS(=O)(=O)c2ccc(N3CCNC3=O)cc2)cc1 | 56 | 44 | 39 | 23 | 75 | 2 | Active | 
28 | COc1cc(OS(=O)(=O)c2ccc(N3CCCNC3=O)cc2)cc(OC)c1OC | 730 | 490 | 240 |  |  |  |  | 

Now from value to molecule, other results behind:

Row | IC50 (MCF7) [nM] | IC50 (HT-29) [nM] | SMILES | IC50 (M21 [1]) [nM] | Activity (M21 [2]) [%] | Activity (M21 [3]) [%] | Activity (M21 [4]) [%] | Activity (M21 [5]) | inhibition (MDA-MB-231)
29 | 87 | 61 | CCc1ccccc1OS(=O)(=O)c1ccc(N2CCNC2=O)cc1 | 52 | 0 | 100 | 0 | Active | Active
30 | 190 | 150 | CCc1ccc(OS(=O)(=O)c2ccc(N3CCNC3=O)cc2)cc1 | 120 |  |  |  |  | 
31 | 73 | 66 | O=C1NCCN1c1ccc(S(=O)(=O)Oc2ccccc2Cl)cc1 | 45 | 15 | 83 | 2 | Active | Active
32 | > 1000 | > 1000 | CCCc1ccccc1OS(=O)(=O)c1ccc(N2CCCNC2=O)cc1 | > 1000 |  |  |  |  | 
33 | 51 | 34 | CCCc1cccc(OS(=O)(=O)c2ccc(N3CCNC3=O)cc2)c1 | 27 | 25 | 73 | 2 | Active | Active
34 | 30 | 33 | Cc1ccccc1OS(=O)(=O)c1ccc(N2CCNC2=O)cc1 | 26 | 15 | 74 | 11 | Active | Active
35 | 61 | 51 | O=C1NCCN1c1ccc(S(=O)(=O)Oc2ccccc2F)cc1 | 34 | 34 | 48 | 18 | Active | Active
36 | 110 | 77 | CCCc1ccc(OS(=O)(=O)c2ccc(N3CCNC3=O)cc2)cc1 | 59 | 18 | 81 | 1 | Active | Active
37 | > 1000 | > 1000 | CCc1ccccc1OS(=O)(=O)c1ccc(N2CCCNC2=O)cc1 | > 1000 |  |  |  |  | 
38 | 220 | 180 | COc1ccccc1OS(=O)(=O)c1ccc(N2CCNC2=O)cc1 | 130 |  |  |  |  | 
39 | > 1000 | 720 | Cc1ccc(OS(=O)(=O)c2ccc(N3CCCNC3=O)cc2)cc1 | > 1000 |  |  |  |  | 
40 | > 1000 | > 1000 | Cc1ccc(OS(=O)(=O)c2ccc(N3CCCNC3=O)cc2)c(C)c1 | > 1000 |  |  |  |  | 
41 | > 1000 | > 1000 | O=C1NCCN1c1ccc(S(=O)(=O)Oc2ccccc2)cc1 | > 1000 |  |  |  |  | 
42 | 69 | 76 | CCCc1ccccc1OS(=O)(=O)c1ccc(N2CCNC2=O)cc1 | 61 | 0 | 100 | 0 | Active | Active
43 | 71 | 55 | O=C1NCCN1c1ccc(S(=O)(=O)Oc2ccccc2I)cc1 | 40 | 25 | 71 | 4 | Active | Active
44 | > 1000 | > 1000 | Cc1ccccc1OS(=O)(=O)c1ccc(N2CCCNC2=O)cc1 | > 1000 |  |  |  |  | 
45 | > 1000 | > 1000 | O=C1NCCCN1c1ccc(S(=O)(=O)Oc2cccc(F)c2)cc1 | > 1000 |  |  |  |  | 
46 | > 1000 | > 1000 | O=C1NCCCN1c1ccc(S(=O)(=O)Oc2ccc(F)cc2)cc1 | > 1000 |  |  |  |  | 
47 | > 1000 | > 1000 | Cc1cccc(OS(=O)(=O)c2ccc(N3CCCNC3=O)cc2)c1 | > 1000 |  |  |  |  | 
48 | > 1000 | > 1000 | COc1cccc(OS(=O)(=O)c2ccc(N3CCCNC3=O)cc2)c1 | > 1000 |  |  |  |  | 
49 | 270 | 190 | O=C1NCCN1c1ccc(S(=O)(=O)Oc2ccccc2[N+](=O)[O-])cc1 | 150 |  |  |  |  | 
50 | > 1000 | > 1000 | O=C1NCCCN1c1ccc(S(=O)(=O)Oc2ccc(Cl)cc2)cc1 | > 1000 |  |  |  |  | 

Reference: ChEMBL document CHEMBL1799919, “Design, synthesis, biological evaluation, and structure-activity relationships of substituted phenyl 4-(2-oxoimidazolidin-1-yl)benzenesulfonates as new tubulin inhibitors mimicking combretastatin A-4” (J Med Chem, 2011)
